In ChEMBL document CHEMBL5131498, “Synthesis and biological evaluation of orally active prodrugs and analogs of para-aminosalicylic acid (PAS)” (Eur J Med Chem, 2022):
Converted amounts (≈) assume the structure as drawn.

Key:
[1] = Metabolic stability in human plasma assessed as parent compound remaining at 1 ug/ml measured after 2 hrs by LC-MS/MS analysis; format: ADME, cell-free; details: at 1 µg/mL, read-out: Stability
In short: (§1)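 Compound at 1 μg/mL final (from 20 μg/mL DMSO stock; 5% DMSO) incubated in K2EDTA plasma (female CD-1 mouse or human) at 37 °C with shaking. Aliquots quenched in 1:1 MeCN/MeOH with verapamil; parent and released PAS measured by high-resolution LC-MS/MS; percent parent remaining versus initial concentration at 120 min.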

[2] = AUC in CD-1 mouse plasma assessed as para-aminosalicylic acid AUC at 10 mg/kg, po administered as single dose and measured up to 5 hrs by HPLC-MS/MS analysis; format: ADME, organism-based; set-up: time < 5 hrs, dose 10 mg/kg, route po; details: in vivo
In short: (§2)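 Snapshot PK: single oral gavage at 10 mg/kg in 5% dimethylacetamide:60% PEG 300:35% (5% dextrose in water) solution to female CD-1 mice (n = 2). Tail-vein blood (K2EDTA) at 0.5, 1, 3, 5 h; plasma protein-precipitated in MeCN with internal standard, prodrug and released PAS quantified by LC-MS/MS; AUC by non-compartmental analysis.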

[3] = Metabolic stability in CD-1 mouse plasma assessed as parent compound remaining at 1 ug/ml measured after 2 hrs by LC-MS/MS analysis; format: ADME, cell-free; details: at 1 µg/mL, read-out: Stability; in short: as §1
[4] = AUC in CD-1 mouse at 10 mg/kg, po administered as single dose and measured up to 5 hrs by LC-MS/MS analysis; format: ADME, organism-based; set-up: dose 10 mg/kg, time < 5 hrs, route po; details: in vivo; in short: as §2
[5] = system: Mycobacterium tuberculosis; experiment: Antimycobacterial activity against Mycobacterium tuberculosis H37Rv assessed as inhibition of bacterial growth measured after 10 days by microbroth dilution method; format: functional; details: 240 h, time 10 day
[6] = Ratio of compound AUC to para-aminosalicylic acid AUC in CD-1 mouse; format: ADME; details: in vivo
[7] = AUC in CD-1 mouse at 25 mg/kg, po administered as single dose and measured up to 24 hrs by LC-MS/MS analysis; format: ADME, organism-based; set-up: dose 25 mg/kg, time < 24 hrs, route po; details: in vivo
In short: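 Female CD-1 mice (n = 3) given a single oral gavage dose of 25 mg/kg as a 0.5% CMC/0.5% Tween 80 suspension. Tail-vein blood was drawn at 0.5, 1, 3, 5, 7 and 24 h into K2EDTA and plasma stored at −80 °C. Only PAS was quantified, by LC-MS/MS after MeCN precipitation.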

[8] = AUC in CD-1 mouse plasma assessed as para-aminosalicylic acid AUC at 25 mg/kg, po administered as single dose and measured up to 24 hrs by LC-MS/MS analysis; format: ADME, organism-based; set-up: dose 25 mg/kg, time < 24 hrs, route po; details: in vivo
[9] = system: Mycobacterium tuberculosis; experiment: Antimycobacterial activity against drug susceptible Mycobacterium tuberculosis H37Rv assessed as inhibition of bacterial growth measured after 2 weeks by microbroth dilution method; format: functional; details: 336 h
In short: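 Diluted 1000-fold into 96-well plates with 2-fold serial compound dilutions and incubated at 37 °C for 2 weeks. Growth scored by mirror at 1 and 2 weeks. MIC is the lowest concentration completely inhibiting growth; tested in duplicate. DMSO, isoniazid and linezolid served as controls.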

[10] = AUC in CD-1 mouse plasma assessed as para-aminosalicylic acid AUC at 25 mg/kg, po administered as single dose and measured up to 5 hrs by LC-MS/MS analysis; format: ADME, organism-based; set-up: dose 25 mg/kg, time < 5 hrs, route po; details: in vivo
In short: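 Female CD-1 mice (n = 2) dosed once by oral gavage at 25 mg/kg in 5% dimethylacetamide:60% PEG 300:35% (5% dextrose in water). Lateral tail-vein blood into K2EDTA at 0.5, 1, 3, 5 h; plasma analysed by LC-MS/MS after MeCN precipitation with internal standard; AUC over 5 h by non-compartmental fit.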

SMILES | remaining at 2 h, 1 ug/ml [1] | remaining at 2 h, 1 ug/ml [3] | MIC90 [5] | Ratio AUC [6] | other results
COC(=O)c1ccc(N)cc1O | 94% | 84% | 64 µM (≈ 10.7 µg/mL) | 0.2 | AUC [2]: 0.053 µg·h/mL; AUC at 5 h [4]: 1700 ng·h/mL
[N-]=[N+]=Nc1ccc(C(=O)O)c(O)c1 | – | – | 128 µM (≈ 22.9 µg/mL) | 430 | AUC [7]: 900 µg·h/mL
CC(C)(C)C(=O)OCOC(=O)c1ccc(N)cc1O | 15% | 0% | – | – | AUC [2]: 0.46 µg·h/mL; AUC [8]: 0.3 µg·h/mL
CNc1ccc(C(=O)O)c(O)c1 | – | – | > 128 µM | 59 | AUC [7]: 130 µg·h/mL
CCOC(=O)c1cc(F)c(N)cc1O | – | – | > 128 µM | 0.02 | –
CNc1ccc(C(=O)OC)c(O)c1 | 96% | 90% | – | – | AUC at 5 h [4]: 78 ng·h/mL
Cl.Nc1cc(O)c(C(=O)O)c(F)c1 | – | – | 64 µM | 1.2 | AUC [7]: 2.4 µg·h/mL
CC(C)OC(=O)OC(C)OC(=O)c1ccc(N)cc1O (centres undefined) | 24% | 0% | – | – | AUC [2]: 0.19 µg·h/mL
Cl.Nc1ccc(C(=O)O)c(O)c1F | – | – | 32 µM | 1.9 | AUC [7]: 4 µg·h/mL
CC(C)OC(=O)c1ccc(N)cc1O | 93% | 94% | > 128 µM | 0.6 | AUC at 5 h [4]: 230 ng·h/mL
Nc1cc(O)c(C(=O)O)cc1F | – | – | 8 µM (≈ 1.37 µg/mL) | 4.9 | AUC [7]: 10 µg·h/mL; MIC90 [9]: 6.3 µM (≈ 1.08 µg/mL)
Cc1oc(=O)oc1COC(=O)c1ccc(N)cc1O | 0% | 0% | – | – | AUC [10]: 0.25 µg·h/mL
CC(OC(=O)c1ccc(N)cc1O)OC(=O)C(C)(C)C (centres undefined) | 0% | 0% | – | – | AUC [10]: 0.19 µg·h/mL
CC(C)OC(=O)OCOC(=O)c1ccc(N)cc1O | 0% | 0% | – | – | AUC [2]: 0.019 µg·h/mL
CCOC(=O)c1ccc(N)cc1O | 94% | 92% | 2 µM (≈ 0.362 µg/mL) | 0.1 | AUC at 5 h [4]: 44 ng·h/mL
Nc1ccc(C(=O)O)c(O)c1 [AMINOSALICYLIC ACID] | – | – | 0.5 µM (≈ 0.0766 µg/mL) | 1 | AUC [2]: 0.38 µg·h/mL; AUC [8]: 3.4 µg·h/mL; MIC90 [9]: 0.2 µM (≈ 0.0306 µg/mL)
CC(=O)NC[C@H]1CN(c2ccc(N3CCOCC3)c(F)c2)C(=O)O1 [LINEZOLID] | – | – | – | – | MIC90 [9]: 0.7 µM (≈ 0.236 µg/mL)
